In experiment [1] the test system is Hepatitis C virus. The experiment can be described thus: Inhibition of HCV 1b BK NS5B delta21 RNA polymerase expressed in Escherichia coli. Further details: species or system Hepatitis C virus subtype 1b.
Experiment [2] in a line: Cytotoxicity against Huh7 cells by MTS assay. The format is cell-based. Conditions: Homo sapiens, Huh-7. Background: Formazan colour is commonly taken as a measure of viable cells.
Experiment [3] has as its system Hepatitis C virus. As to the kind of experiment: Antiviral activity in Huh7 cells containing HCV 1b BB7 replicon. The format is functional, organism-based, Hepacivirus hominis. Conditions: genotype 1b, Huh-7. In a few lines: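 Huh7 cells carrying the genotype 1b BB7 replicon were exposed to increasing compound concentrations for 3 days in DMEM with 2% FCS and no G418. HCV, ribosomal and GAPDH mRNA levels were measured by quantitative TaqMan RT-PCR. Values are averages of at least three determinations.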
In general terms: A replicon is a self-replicating genome or part of one, used to study replication in cells.

The nature of experiment [4]: Inhibition of RNA polymerase 2. Further details: species or system Homo sapiens.
A short description of experiment [5]: Inhibition of HIV reverse transcriptase. Further details: species or system Human immunodeficiency virus. In a few lines: (§1)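 The enzyme was incubated with compound in buffer containing four dNTPs spiked with [α-33P]TTP, with dNTPs and templates at their respective Km levels. Templates were poly(dA)-oligo(dT)12 for HIV RT, activated calf thymus DNA for CT pol α and human pol α/β, and singly primed M13 DNA for human pol γ. Reactions ran 1-2 h at 37 °C, and filtered product was counted. Values are averages of at least three determinations.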

Experiment [6] is described as follows: Inhibition of calf thymus DNA polymerase alpha. Also on record: species or system Bos taurus. In a few lines: as §1
A short description of experiment [7]: Inhibition of human DNA polymerase gamma. In a few lines: as §1
Experiment [8] is described as follows: Inhibition of human DNA polymerase alpha. In a few lines: as §1
A short description of experiment [9]: Inhibition of human DNA polymerase beta. In a few lines:
as §1

Some results are limits rather than exact numbers.

The IC50 is the concentration that inhibits the measured activity by half. High values mean weaker potency, low ones greater potency.

With `CC(=O)c1cc(Cl)c(C)cc1NCC(=O)Nc1ccccc1C(=O)O`, the half-inhibitory concentration (IC50) was 0.08 µM with Hepatitis C virus [1], > 139 µM in [2] and 3.1 µM with Hepatitis C virus [3].
As for `C[C@@H](Oc1ccc(Cl)cc1)C(=O)Nc1ccccc1C(=O)O`, the 50% inhibitory concentration (IC50) with Hepatitis C virus [1] is 50 µM.
As to `Cc1cc(OCC(=O)Nc2ccccc2C(=O)O)c(Br)cc1Cl`, the results for the concentration for half-maximal inhibition (IC50) (with Hepatitis C virus [1]; in [2]; in the experiment on Hepatitis C virus [3]) were 0.11 µM, > 115 µM and > 11 µM, respectively.
Taken in the same sequence, the figures for `O=C(CNc1ccc(F)c(Cl)c1)Nc1ccccc1C(=O)O` were 0.21 µM, 155 µM and 40 µM.
For `CCc1cc(NCC(=O)Nc2ccccc2C(=O)O)c(C(C)=O)cc1Cl`, the results for the IC50 (in the experiment on Hepatitis C virus [1]; in experiment [2]; with Hepatitis C virus [3]) were 0.032 µM, 44 µM and 5 µM, respectively.
For `CC(=O)c1cc(Cl)ccc1OCC(=O)Nc1ccccc1C(=O)O`, in that order: 0.53 µM, > 115 µM and > 11 µM.
Taken in the same sequence, the figures for `CC(=O)c1cc(F)c(Cl)cc1OCC(=O)Nc1ccccc1C(=O)O` were 0.23 µM, > 115 µM and > 11 µM.
For `CC(=O)c1cc(F)c(Br)cc1NCC(=O)Nc1ccccc1C(=O)O`, the half-maximal inhibitory concentration (IC50) in experiment [4] is > 122 µM; in [5], > 122 µM; in [6], > 122 µM; in the experiment with Hepatitis C virus [1] it was 0.01 µM; in experiment [2], > 122 µM; with Hepatitis C virus [3], 2 µM. In addition, the IC50 is > 24 µM in [7], > 122 µM in experiment [8] and > 122 µM in experiment [9].
Turning to `CC(=O)c1cc(Cl)c(F)cc1OCC(=O)Nc1ccccc1C(=O)O`, the IC50 in the experiment on Hepatitis C virus [1] was 0.11 µM; in experiment [2] it was > 115 µM; with Hepatitis C virus [3], > 11 µM.
Taken in the same sequence, the figures for `CC(=O)c1cc(Cl)ccc1NCC(=O)Nc1ccccc1C(=O)O` were 0.23 µM, > 144 µM and 12 µM.
On to `O=C(COc1ccc(F)cc1)Nc1ccccc1C(=O)O`, for which the IC50 in the experiment on Hepatitis C virus [1] came to 5.2 µM.
The same measure, in the same setting: the result for `C[C@H](Oc1ccc(Cl)cc1)C(=O)Nc1ccccc1C(=O)O` reads 0.76 µM; that for `COC(=O)c1ccccc1NC(=O)COc1ccc(Cl)cc1`, > 31 µM.
In the case of `O=C(COc1ccccc1)Nc1ccccc1C(=O)O`, the IC50 in the experiment on Hepatitis C virus [1] is > 37 µM.
In the case of `O=C(COc1cc(Cl)c(Cl)cc1Cl)Nc1ccccc1C(=O)O`, the IC50 in the experiment on Hepatitis C virus [1] is 0.03 µM; in experiment [2] it was > 115 µM; in the experiment on Hepatitis C virus [3], > 11 µM.
In the case of `CC(=O)c1cc(F)ccc1OCC(=O)Nc1ccccc1C(=O)O`, the IC50 in the experiment on Hepatitis C virus [1] was 1.5 µM; in experiment [2], > 115 µM; with Hepatitis C virus [3], > 11 µM.
Consider `O=C(COc1cccc(Br)c1)Nc1ccccc1C(=O)O`, for which the IC50 in the experiment on Hepatitis C virus [1] is 1.14 µM.
`CC(=O)c1cc(F)c(Cl)cc1NCC(=O)Nc1ccccc1C(=O)O`: the 50% inhibitory concentration (IC50) in [4] was > 137 µM; in experiment [5], > 137 µM; in experiment [6], > 137 µM; in experiment [2], > 137 µM; in the experiment with Hepatitis C virus [3] it was 2 µM; in [7] it was > 27 µM. For the same molecule, the IC50 in experiment [8] and in experiment [9] was > 137 µM in each case.
Consider `CC(=O)c1ccc(Cl)cc1OCC(=O)Nc1ccccc1C(=O)O`, for which the IC50 in the experiment with Hepatitis C virus [1] is 0.86 µM; in [2], > 115 µM; in the experiment on Hepatitis C virus [3], > 11 µM.
`CC(=O)c1cc(Cl)c(Cl)cc1NCC(=O)Nc1ccccc1C(=O)O`: the half-maximal inhibitory concentration (IC50) in the experiment with Hepatitis C virus [1] came to 0.03 µM; in [2], 123 µM; in the experiment with Hepatitis C virus [3] it was 10 µM.
Consider `CC(=O)c1cc(C)c(C)cc1NCC(=O)Nc1ccccc1C(=O)O`, for which the values for the IC50 (in the experiment on Hepatitis C virus [1]; in experiment [2]; with Hepatitis C virus [3]) were 0.21 µM, > 147 µM and 32 µM, respectively.
Regarding `CC(=O)c1cc(Br)ccc1NCC(=O)Nc1ccccc1C(=O)O`, the values for the IC50 (with Hepatitis C virus [1]; in [2]; in the experiment on Hepatitis C virus [3]) were 0.11 µM, > 128 µM and 43 µM, respectively.
Taken in the same sequence, the figures for `COc1cc(Cl)ccc1OCC(=O)Nc1ccccc1C(=O)O` were 0.57 µM, > 115 µM and > 11 µM.
Take `CN(CC(=O)Nc1ccccc1C(=O)O)c1ccc(Cl)c(Cl)c1`: the figures for the IC50 (in the experiment on Hepatitis C virus [1]; in experiment [2]; in the experiment on Hepatitis C virus [3]) were 0.17 µM, 47 µM and 14 µM, respectively.
Taken in the same sequence, the figures for `CC(=O)c1cc(Br)c(Cl)cc1NCC(=O)Nc1ccccc1C(=O)O` were 0.022 µM, > 117 µM and 30 µM.
`O=C(COc1ccc(Cl)cc1)Nc1cccc(C(=O)O)c1`: the IC50 with Hepatitis C virus [1] was > 33 µM.
Molecule `CCC(=O)c1cc(Cl)ccc1NCC(=O)Nc1ccccc1C(=O)O` yielded an IC50 in the experiment with Hepatitis C virus [1] of 3.36 µM.
In the case of `O=C(COc1ccc(Cl)cc1Cl)Nc1ccccc1C(=O)O`, the IC50 is 0.45 µM in the experiment with Hepatitis C virus [1], > 115 µM in [2] and > 11 µM with Hepatitis C virus [3].
For the molecule `COc1ccc(OCC(=O)Nc2ccccc2C(=O)O)cc1`, the IC50 with Hepatitis C virus [1] turned out to be 35 µM.
As to `Cc1cc(Cl)ccc1OCC(=O)Nc1ccccc1C(=O)O`, the IC50 was 0.57 µM in the experiment with Hepatitis C virus [1], > 115 µM in experiment [2] and > 11 µM in the experiment with Hepatitis C virus [3].
Taken in the same sequence, the figures for `O=C(COc1cc(F)c(F)cc1F)Nc1ccccc1C(=O)O` were 1.27 µM, > 115 µM and > 11 µM.
In the case of `CC(=O)c1cc(Cl)c(C)cc1OCC(=O)Nc1ccccc1C(=O)O`, the values for the IC50 (in the experiment with Hepatitis C virus [1]; in experiment [2]; in the experiment with Hepatitis C virus [3]) were 0.14 µM, > 115 µM and > 11 µM, respectively.
Consider `CC(=O)c1cc(Cl)c(F)cc1NCC(=O)Nc1ccccc1C(=O)O`, for which the IC50 in the experiment with Hepatitis C virus [1] is 0.18 µM; in [2], > 137 µM; in the experiment with Hepatitis C virus [3] it was 17 µM.
Regarding `O=C(COc1ccc(Cl)cc1)Nc1ccc(C(=O)O)cc1`, the concentration for half-maximal inhibition (IC50) with Hepatitis C virus [1] was > 28 µM.
For `CC(C)(Oc1ccc(Cl)cc1)C(=O)Nc1ccccc1C(=O)O`, in the experiment on Hepatitis C virus [1], the IC50 is > 30 µM.
On the same count and under the same terms, the result for `O=C(CNc1cccc(Br)c1)Nc1ccccc1C(=O)O` reads 0.87 µM.
`CC(=O)c1cc(F)c(C)cc1NCC(=O)Nc1ccccc1C(=O)O`: the IC50 in the experiment with Hepatitis C virus [1] came to 7.47 µM.
On to `CC(=O)c1cc(C)ccc1OCC(=O)Nc1ccccc1C(=O)O`, for which the concentration for half-maximal inhibition (IC50) in the experiment with Hepatitis C virus [1] was 2.8 µM; in experiment [2], > 115 µM; in the experiment on Hepatitis C virus [3], > 11 µM.
`O=C(CSc1ccc(Cl)cc1)Nc1ccccc1C(=O)O` returned an IC50 with Hepatitis C virus [1] of 4.4 µM.
In the case of `CC(=O)c1cc(C)c(Cl)cc1NCC(=O)Nc1ccccc1C(=O)O`, the IC50 with Hepatitis C virus [1] was 1.05 µM; in [2] it was > 139 µM; in the experiment on Hepatitis C virus [3], 30 µM.
In turn, `N#Cc1ccc(OCC(=O)Nc2ccccc2C(=O)O)cc1` showed an IC50 with Hepatitis C virus [1] of 5.1 µM.
As for `O=C(CNc1ccc(Cl)c(Cl)c1)Nc1ccccc1C(=O)O`, the results for the IC50 (with Hepatitis C virus [1]; in [2]; in the experiment with Hepatitis C virus [3]) were 0.2 µM, 47 µM and 13 µM, respectively.
Take `O=C(COc1ccc(Br)cc1)Nc1ccccc1C(=O)O`: the IC50 in the experiment with Hepatitis C virus [1] was 3.23 µM.
